Assay outcomes as filed in PubChem BioAssay.
NR3A LBD binder – binders of NR3A ligand-binding domain, primary screen, biophysical, differential scanning fluorimetry, uHTS; Tm shift relative to glycine control, % at 25 µM; AID 1259313, 2017; 340,000 compounds, 2.5% hits; NR3A LBD differential scanning fluorimetry, Tm shift; 0% = protein alone, 100% = glycine-bound protein; Glutamate receptor ionotropic, NMDA 3A (GRIN3A) ligand-binding domain;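 active = melting temperature shift of at least 10% of the positive control shift, at one fixed dose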
proCasp7 act – procaspase-7 activators, primary screen, counter-screen for procaspase-3 activator project, biochemical, absorbance, HTS, human; Caspase-7 (Homo sapiens), P55210; recombinant procaspase-7, Ac-DEVD-pNA absorbance 405 nm; D23A/D198A/D206A triple mutant, cannot self-cleave; scale: DMSO 0, 5 µM enzyme 100; activation, % at 8.5 µM; 330,000 compounds, 0.093% hits; AID 463210, 2010;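 active = percent activation above the screen-wide mean plus 3 SD, cut at about 25% in these data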
Target sequence (P55210 whole entry D23A/D198A/D206A): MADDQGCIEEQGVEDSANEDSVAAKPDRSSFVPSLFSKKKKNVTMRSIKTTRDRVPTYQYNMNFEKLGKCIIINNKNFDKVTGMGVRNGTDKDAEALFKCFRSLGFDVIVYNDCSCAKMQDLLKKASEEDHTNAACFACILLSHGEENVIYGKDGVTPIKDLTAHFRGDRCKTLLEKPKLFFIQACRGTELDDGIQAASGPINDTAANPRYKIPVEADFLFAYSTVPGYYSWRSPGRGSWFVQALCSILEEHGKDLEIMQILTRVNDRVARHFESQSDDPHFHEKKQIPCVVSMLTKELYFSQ
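Material: Procaspase-7 triple mutant (PC-7 D3A) | Quantity: 2 µM procaspase-7 mutant as dispensed | Reagent: DEVD-pNA substrate | Times: 1 h preincubation, 2 h reaction | Technique: 405 nm absorbance of p-nitroaniline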
aDG glyco act – activators of alpha-DG glycosylation, primary screen, uHTS, Pro5-aDG cells, AlphaScreen; activation, % at 10 µM; 360,000 compounds, 0.22% hits; alpha-DG glycosylation AlphaScreen (IIH6); 0% Pro5, 100% B10-LARGE cell signal;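 active = activation of at least 8% versus controls, or a plate z-score of at least 8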;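 also: Pro5 are CHO cells carrying HIG-tagged alpha-DG that lacks glycosylation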
proCasp3 act – activators of human procaspase-3 D3A mutant, primary screen, biochemical, absorbance, PC-3 D3A mutant, single concentration | 330,000 compounds, 0.11% hits | AID 463141, 2010 | recombinant procaspase-3 D3A, Ac-DEVD-pNA absorbance 405 nm | activation, % at 8.5 µM | Caspase-3 (Homo sapiens), P42574;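 active = activation above the mean of all tested compounds plus 3 SD, cut at about 21% in these data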;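 also: 0% = DMSO alone and 100% = DMSO wells spiked with extra 5 µM PC-3 D3A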
Target sequence (P42574 whole entry D9A/D28A/D175A): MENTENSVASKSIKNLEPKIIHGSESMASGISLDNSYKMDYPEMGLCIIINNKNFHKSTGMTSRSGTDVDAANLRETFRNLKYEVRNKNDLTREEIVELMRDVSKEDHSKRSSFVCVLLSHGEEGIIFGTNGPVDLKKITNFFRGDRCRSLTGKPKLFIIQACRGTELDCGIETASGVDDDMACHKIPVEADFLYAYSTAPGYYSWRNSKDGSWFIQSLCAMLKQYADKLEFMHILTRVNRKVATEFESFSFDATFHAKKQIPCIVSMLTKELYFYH
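Assay system: Autoprocessing-dead procaspase-3 D3A mutant enzyme; also added: Ac-DEVD-pNA; doses: one concentration, 8.5 µM nominal, 0.8% DMSO; times: 1 h compound preincubation, 2 h substrate hydrolysis at 25 °C; technique: 405 nm absorbance of p-nitroaniline, reads at 0 and 120 min; measure: % activation between DMSO and enzyme-spiked controls; repeats: single replicate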
MPTP block – mitochondrial permeability transition pore inhibitors, primary screen, biochemical, isolated mouse mitochondria, absorbance | Ca2+ swelling absorbance, 30 min | inhibition, % at 10 µM | 360,000 compounds, 1.4% hits;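 active = inhibition of 50% or more, scaled per plate between neutral and stimulator controls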;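 also: 0% = DMSO wells given calcium and 100% = 1 mM EGTA wells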
MPTP counter – fluorescence retest of MPTP screen hits in isolated mitochondria, single concentration; AID 624504, 2012; shares compounds with MPTP block; membrane potential, Rhodamine 123 fluorescence; 5,000 compounds, 78% hits; inhibition, % at 10 µM; in the data active = inhibition above about 22%;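 also: 0% = DMSO vehicle and 100% = positive control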
MPTP abs DR – mitochondrial permeability transition pore inhibitors, dose response, biochemical, absorbance, uHTS hits; 780 compounds, 58% hits; isolated mitochondria swelling; shares compounds with MPTP block; IC50, µM; AID 651561, 2012; in the data active = IC50 below about 20 µM
MPTP counter DR – fluorescent counter-screen in isolated mitochondria, dose response, counter-screen for MPTP inhibitor project, biochemical, fluorescence, uHTS hits. shares compounds with MPTP block. isolated mitochondria counterscreen, fluorescence read-out. IC50, µM. 780 compounds, 49% hits; in the data active = IC50 below about 80 µM
* hit, by the source's call; i = inactive; nt = no result given. A selection: hits, their analogues and other compounds. The true share with any hit is near 3.7%.

SMILES | NR3A LBD binder | proCasp7 act | aDG glyco act | proCasp3 act | MPTP block | MPTP counter | others
NS(=O)(=O)c1ccc(NC(=S)NC(=O)/C=C/c2cccs2)cc1 | 7 | -3 | 0 | 3 | 0 | nt
O=C1c2ccccc2C(=O)c2c1cccc2N(CCO)CCO | -1 | -2 | 0 | -3 | 4 | nt
CCc1ccccc1OC[C@@H](O)CN[C@H]1CCCc2ccccc21 | -1 | -1 | 1 | 3 | 104* | 8 | MPTP abs DR=5.5*;MPTP counter DR=15*
CCC(CC)C(C(=O)NCc1ccccc1)N(C)Cc1ccc(Cl)c(Cl)c1 (configuration not stated) | nt | nt | 0 | nt | 24 | nt
Cc1cccc(NC(=S)NCCSc2ccc(Cl)cc2)c1 | 14* | 0 | 0 | -7 | 98* | 85*
CSc1nc2cc(Oc3cccc(Cl)c3Cl)c(Cl)cc2[nH]1 | -7 | -8 | 0 | 13 | 4 | nt
CCOC(=O)N(C)OC(=O)Nc1ccc(Cl)c(Cl)c1 | 3 | -9 | 0 | -6 | 73* | 83*
Cc1ccc(C(OCC(O)CNC(C)c2ccccc2)c2ccccc2)cc1 (configuration not stated) | 5 | 7 | 1 | 6 | 80* | -1 | MPTP abs DR=7.1*;MPTP counter DR=23*
O=C(Nc1cccc(-c2nc3ccccc3s2)c1)c1cc(=O)c2ccccc2o1 | 6 | -8 | 0 | 6 | 31 | nt
C[C@H]1CN([C@@H](C)CO)C(=O)c2cc(C#CC3(O)CCCC3)cnc2O[C@H]1CN(C)C(=O)C1CC1 | nt | nt | 0 | nt | 3 | nt
COc1cc(/C=C2\C(=O)ON=C2c2ccc(Cl)cc2)ccc1O | -20 | -9 | nt | -4 | nt | nt
Cc1cc(Cl)ccc1OCC(=O)Nc1ccncc1 | -3 | -8 | 1 | -7 | 80* | 79*
N#CCCN(Cc1cccnc1)C(=S)NC(=O)c1ccccc1 | 2 | -8 | 0 | 0 | -2 | nt
CCOc1cc(CNCCO)cc(Br)c1OCc1cccs1 | 1 | 0 | 4 | 1 | 93* | 9 | MPTP abs DR=4.1*;MPTP counter DR=23*
COc1cc(NC(=O)c2cc(-c3ccc(C)cc3)on2)cc(OC)c1OC | -3 | 3 | 0 | -2 | 1 | nt
O=C(/C=C/[C@H]1O[C@@H](n2cnc3c(NC(=O)c4ccccc4)ncnc32)[C@H](O)[C@@H]1O)NCc1ccc2c(c1)OCO2 | nt | nt | 0 | nt | -1 | nt
ON=C1C2CC=C(c3ccccc3)C1CCC2 (configuration not stated) | 0 | nt | 0 | nt | 1 | nt
C[C@@H]1CN([C@H](C)CO)C(=O)CCCn2cc(nn2)CO[C@H]1CN(C)S(=O)(=O)c1ccccc1C#N | nt | nt | 0 | nt | 0 | nt
Cc1cc(=O)oc2cc(O)cc(OCc3ccccc3)c12 | 1 | nt | 0 | nt | 78* | 98*
CCc1cc2c(SCC(=O)N3CCN(C(=O)c4cccs4)CC3)ncnc2s1 | nt | nt | 0 | nt | -2 | nt
COc1ccccc1-n1c(SCC(=O)c2ccc(O)cc2O)nc2cc([N+](=O)[O-])ccc21 | 30* | -4 | 0 | 0 | 88* | 66*
Cc1ccc(CN2C(=O)C(=O)N(CC(N)=O)C2=O)cc1 | -2 | 9 | 0 | 0 | -1 | nt
O=C(/C=C/c1cccs1)Nc1ccc([N+](=O)[O-])cc1 | 26* | 3 | 0 | 3 | 81* | 74*
CCCCC(=O)N=c1sc2cc([N+](=O)[O-])ccc2n1C | 0 | 4 | 0 | -1 | 0 | nt
COc1cccc(-c2cnc(C(O)c3ccc(CN4CCCC4)cc3)[nH]2)c1 (configuration not stated) | nt | nt | 0 | nt | 0 | nt
SMILES | NR3A LBD binder | proCasp7 act | aDG glyco act | proCasp3 act | MPTP block | MPTP counter | others
O=C(Nc1ccc(Cl)c(Cl)c1)Nc1nnc(-c2ccncc2)s1 | 13* | -6 | 0 | -15 | 102* | 87*
CC1=C/C(=N\OS(=O)(=O)c2ccccc2)C(C(C)C)=CC1=O | 1 | -18 | 0 | -3 | 6 | nt
O=C(Nc1cccc(-c2nc3cccnc3s2)c1)c1ccco1 | -18 | -2 | 0 | -5 | 0 | nt
CC(C)N(Cc1ccccc1)C(=O)COC(=O)c1cnc(Cl)c(Cl)c1 | 2 | 0 | 0 | 8 | -1 | nt
O=C(NNc1ccccc1Br)C(=O)n1ccc2ccccc21 | -4 | -2 | 0 | 1 | 57* | 57*
CC(C)=CCCC(C)c1cc(C(=O)NCCc2ccc(O)cc2)c(N)s1 (configuration not stated) | nt | nt | 0 | nt | 0 | nt
O=C(CSc1nncs1)Nc1ccc2c(c1)OCO2 | -1 | 3 | 0 | 6 | -1 | nt
O=C(CN1C(=O)NC(Cc2ccccc2)C1=O)Nc1ccc(OC(F)F)cc1 (configuration not stated) | 4 | 1 | 0 | 2 | -1 | nt
CC(=O)c1ccc(OCc2ccc(Oc3c(Cl)cccc3[N+](=O)[O-])cc2)cc1 | -6 | -11 | 1 | -2 | 56* | 36*
CCOc1cc(NC(=S)Nc2ccc(Cl)cc2)c(OCC)cc1NC(C)=O | -1 | -22 | 0 | -22 | 73* | 100*
O=C(Cn1c(COc2ccccc2)nc2ccccc21)Nc1cc(Cl)cc(Cl)c1 | 5 | -3 | 0 | 2 | 92* | 94*
CCc1ccccc1NC(=O)c1cc(-c2cccc(O)c2)on1 | -7 | 1 | 2 | 9 | 102* | 6 | MPTP abs DR=2.1*;MPTP counter DR=>80
O=C1c2ccccc2-c2cccc(NS(=O)(=O)c3ccc(C(F)(F)F)cc3)c21 | 2 | 6 | 0 | -1 | 64* | 38*
